According to ChEMBL document CHEMBL5058577, “EUbOPEN Chemogenomics Library 2 (Multiplex)” (2022):

System: HEK-293T
Test: Multiplex assay against HEK293T
Type: toxicity, cell-based
Settings: human
Procedure, shortened: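 Live cells carried four stains from seeding: Hoechst33342, BioTracker Green Microtubule Cytoskeleton Dye, MitoTracker Red and Annexin V Alexa Fluor 680. They were imaged on a CQ1 microscope at 37°C and 5% CO2 after compound addition. Using CellPathfinder machine-learning gating, cells were split into Hoechst high-intensity objects or normal cells, normal cells into healthy, pyknosed or fragmented nuclei, and pyknosed cells into mitotic or apoptotic; tubulin, mitochondrial-mass and membrane-permeability phenotypes are per cents of healthy-nucleus cells.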

[1] = 12 h, 1 µM, compound concentration 1 uM, replicate 1
[2] = 12 h, 1 µM, compound concentration 1 uM, replicate 2
[3] = 12 h, 10 µM, compound concentration 10 uM, replicate 1
[4] = 12 h, 10 µM, compound concentration 10 uM, replicate 2
[5] = 24 h, 1 µM, compound concentration 1 uM, replicate 1
[6] = 24 h, 1 µM, compound concentration 1 uM, replicate 2
[7] = 24 h, 10 µM, compound concentration 10 uM, replicate 1
[8] = 24 h, 10 µM, compound concentration 10 uM, replicate 2
[9] = 48 h, 1 µM, compound concentration 1 uM, replicate 1
[10] = 48 h, 1 µM, compound concentration 1 uM, replicate 2
[11] = 48 h, 10 µM, compound concentration 10 uM, replicate 1
[12] = 48 h, 10 µM, compound concentration 10 uM, replicate 2

Compound: N[C@](CC1c2ccccc2Oc2ccccc21)(C(=O)O)[C@H]1C[C@@H]1C(=O)O
- Population Apoptotic (%) [1]: 38%
- Population Fragmented Nuclei (%) [1]: 6%
- Population Healthy Nuclei (%) [1]: 83%
- Population Hoechst High Intensity Objects (%) [1]: 7%
- Population Membrane Permeable-Phenotype (%) [1]: 0%
- Population Mitochondria Different-Phenotype (%) [1]: 43%
- Population Mitotic Cells (%) [1]: 61%
- Population Normal (%) [1]: 92%
- Population Pyknosed Nuclei (%) [1]: 10%
- Population Tubulin-Different-Phenotype (%) [1]: 27%
- Total Cell Count [1]: 447
- Population Apoptotic (%) [2]: 54%
- Population Fragmented Nuclei (%) [2]: 7%
- Population Healthy Nuclei (%) [2]: 79%
- Population Hoechst High Intensity Objects (%) [2]: 5%
- Population Mitochondria Different-Phenotype (%) [2]: 58%
- Population Mitotic Cells (%) [2]: 45%
- Population Normal (%) [2]: 94%
- Population Pyknosed Nuclei (%) [2]: 12%
- Population Tubulin-Different-Phenotype (%) [2]: 25%
- Total Cell Count [2]: 270
- Population Apoptotic (%) [3]: 32%
- Population Fragmented Nuclei (%) [3]: 9%
- Population Healthy Nuclei (%) [3]: 78%
- Population Hoechst High Intensity Objects (%) [3]: 8%
- Population Membrane Permeable-Phenotype (%) [3]: 0%
- Population Mitochondria Different-Phenotype (%) [3]: 40%
- Population Mitotic Cells (%) [3]: 67%
- Population Normal (%) [3]: 91%
- Population Pyknosed Nuclei (%) [3]: 12%
- Population Tubulin-Different-Phenotype (%) [3]: 23%
- Total Cell Count [3]: 381
- Population Fragmented Nuclei (%) [4]: 4%
- Population Healthy Nuclei (%) [4]: 81%
- Population Hoechst High Intensity Objects (%) [4]: 7%
- Population Mitochondria Different-Phenotype (%) [4]: 66%
- Population Normal (%) [4]: 92%
- Population Pyknosed Nuclei (%) [4]: 13%
- Population Tubulin-Different-Phenotype (%) [4]: 31%
- Total Cell Count [4]: 382
- Population Apoptotic (%) [5]: 21%
- Population Fragmented Nuclei (%) [5]: 8%
- Population Healthy Nuclei (%) [5]: 81%
- Population Hoechst High Intensity Objects (%) [5]: 3%
- Population Membrane Permeable-Phenotype (%) [5]: 1%
- Population Mitochondria Different-Phenotype (%) [5]: 24%
- Population Mitotic Cells (%) [5]: 78%
- Population Normal (%) [5]: 96%
- Population Pyknosed Nuclei (%) [5]: 10%
- Population Tubulin-Different-Phenotype (%) [5]: 15%
- Total Cell Count [5]: 629
- Population Apoptotic (%) [6]: 38%
- Population Fragmented Nuclei (%) [6]: 9%
- Population Healthy Nuclei (%) [6]: 84%
- Population Hoechst High Intensity Objects (%) [6]: 5%
- Population Membrane Permeable-Phenotype (%) [6]: 0%
- Population Mitochondria Different-Phenotype (%) [6]: 30%
- Population Mitotic Cells (%) [6]: 61%
- Population Normal (%) [6]: 94%
- Population Pyknosed Nuclei (%) [6]: 6%
- Population Tubulin-Different-Phenotype (%) [6]: 16%
- Total Cell Count [6]: 368
- Population Apoptotic (%) [7]: 29%
- Population Fragmented Nuclei (%) [7]: 10%
- Population Healthy Nuclei (%) [7]: 79%
- Population Hoechst High Intensity Objects (%) [7]: 5%
- Population Membrane Permeable-Phenotype (%) [7]: 0%
- Population Mitochondria Different-Phenotype (%) [7]: 30%
- Population Mitotic Cells (%) [7]: 70%
- Population Normal (%) [7]: 94%
- Population Pyknosed Nuclei (%) [7]: 10%
- Population Tubulin-Different-Phenotype (%) [7]: 17%
- Total Cell Count [7]: 510
- Population Apoptotic (%) [8]: 40%
- Population Fragmented Nuclei (%) [8]: 6%
- Population Healthy Nuclei (%) [8]: 82%
- Population Mitochondria Different-Phenotype (%) [8]: 41%
- Population Mitotic Cells (%) [8]: 59%
- Population Pyknosed Nuclei (%) [8]: 11%
- Population Tubulin-Different-Phenotype (%) [8]: 16%
- Total Cell Count [8]: 471
- Population Apoptotic (%) [9]: 12%
- Population Fragmented Nuclei (%) [9]: 11%
- Population Healthy Nuclei (%) [9]: 80%
- Population Hoechst High Intensity Objects (%) [9]: 2%
- Population Membrane Permeable-Phenotype (%) [9]: 2%
- Population Mitochondria Different-Phenotype (%) [9]: 15%
- Population Mitotic Cells (%) [9]: 87%
- Population Normal (%) [9]: 97%
- Population Pyknosed Nuclei (%) [9]: 7%
- Population Tubulin-Different-Phenotype (%) [9]: 13%
- Total Cell Count [9]: 1040
- Population Apoptotic (%) [10]: 17%
- Population Fragmented Nuclei (%) [10]: 12%
- Population Healthy Nuclei (%) [10]: 81%
- Population Hoechst High Intensity Objects (%) [10]: 1%
- Population Membrane Permeable-Phenotype (%) [10]: 0%
- Population Mitochondria Different-Phenotype (%) [10]: 17%
- Population Mitotic Cells (%) [10]: 82%
- Population Normal (%) [10]: 98%
- Population Pyknosed Nuclei (%) [10]: 6%
- Population Tubulin-Different-Phenotype (%) [10]: 10%
- Total Cell Count [10]: 654
- Population Apoptotic (%) [11]: 28%
- Population Fragmented Nuclei (%) [11]: 13%
- Population Healthy Nuclei (%) [11]: 78%
- Population Hoechst High Intensity Objects (%) [11]: 2%
- Population Membrane Permeable-Phenotype (%) [11]: 0%
- Population Mitochondria Different-Phenotype (%) [11]: 17%
- Population Mitotic Cells (%) [11]: 71%
- Population Normal (%) [11]: 97%
- Population Pyknosed Nuclei (%) [11]: 8%
- Population Tubulin-Different-Phenotype (%) [11]: 8%
- Total Cell Count [11]: 789
- Population Apoptotic (%) [12]: 42%
- Population Healthy Nuclei (%) [12]: 80%
- Population Hoechst High Intensity Objects (%) [12]: 4%
- Population Mitochondria Different-Phenotype (%) [12]: 25%
- Population Mitotic Cells (%) [12]: 57%
- Population Normal (%) [12]: 95%
- Population Pyknosed Nuclei (%) [12]: 6%
- Population Tubulin-Different-Phenotype (%) [12]: 12%
- Total Cell Count [12]: 687
